Assay results reported in ChEMBL document CHEMBL1154198, “Chemical genetics of Plasmodium falciparum” (Nature, 2010).

Key:
Plasmodium falciparum [1] = experiment: ST_JUDE: Cytotoxicity against Plasmodium falciparum Dd2; format: functional, organism-based
Trypanosoma brucei = experiment: ST_JUDE: Cytotoxicity using luciferase to measure ATP as an indicator of the viability of Trypanosoma brucei; format: functional, organism-based
Plasmodium falciparum [2] = experiment: ST_JUDE: Cytotoxicity against Plasmodium falciparum W2; format: functional, organism-based
Plasmodium falciparum [3] = experiment: ST_JUDE: Cytotoxicity against Plasmodium falciparum 3D7; format: functional, organism-based
Outline: (§1)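 Asexual P. falciparum grown in human erythrocytes, exposed to compounds for 72 h, and growth read as the DNA quantity in treated versus control cultures. Dose-response run at 12 concentrations from 10 μM to 5 nM.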

Plasmodium falciparum [4] = experiment: ST_JUDE: Cytotoxicity against Plasmodium falciparum V1/S; format: functional, organism-based
[5] = ST_JUDE: Cytotoxicity using luciferase to measure ATP as an indicator of the viability of human foreskin fibroblast cells (BJ); format: toxicity, cell-based
Plasmodium falciparum [6] = experiment: ST_JUDE: Cytotoxicity against Plasmodium falciparum D10 transfected with yeast DHOD; format: functional, organism-based
[7] = ST_JUDE: Cytotoxicity using luciferase to measure ATP as an indicator of the viability of human Burkitt''s lymphoma lymphoblast cells (Raji); format: toxicity, cell-based
Leishmania major = experiment: ST_JUDE: Cytotoxicity using Alamar Blue to measure viability of Leishmania major; format: functional, organism-based
Outline: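 L. major promastigotes; drug susceptibility read with Alamar Blue.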

Plasmodium falciparum [8] = experiment: ST_JUDE: Plasmodium falciparum K1 EC50 (uM) as measured by SYBR green dye; format: functional, organism-based
[9] = ST_JUDE: Cytotoxicity using luciferase to measure ATP as an indicator of the viability of human epithelial hepatocellular carcinoma cells (HepG2); format: toxicity, cell-based
Plasmodium falciparum [10] = experiment: ST_JUDE: Cytotoxicity against Plasmodium falciparum SB-A6; format: functional, organism-based
[11] = ST_JUDE: Cytotoxicity using luciferase to measure ATP as an indicator of the viability of human epithelial embryonic kidney cells (HEK293); format: toxicity, cell-based
Toxoplasma gondii = experiment: ST_JUDE: Growth inhibition of to Toxoplasma gondii, in human U-2OS cells, as measured by luciferase.; format: functional, organism-based; conditions: RH, U2OS
Outline: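 T. gondii parasites engineered to express luciferase; drug sensitivity read by luminescence.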

Plasmodium falciparum [12] = experiment: ST_JUDE: Plasmodium falciparum 3D7 EC50 (uM) as measured by SYBR green dye; format: functional, organism-based
Plasmodium falciparum [13] = experiment: ST_JUDE: Cytotoxicity against Plasmodium falciparum K1; format: functional, organism-based; outline: as §1

**Q.** What does the source list for `Cc1cc(C)nc(/N=C(\N)Nc2ccccc2O)n1`?
**A.** EC50 (Plasmodium falciparum [1]): 908 nM; EC50 (Trypanosoma brucei): > 32.8 µM; EC50 (Plasmodium falciparum [2]): 5.71 µM; EC50 (Plasmodium falciparum [3]): 1430 nM; EC50 (Plasmodium falciparum [4]): 978 nM; EC50 [5]: > 34.2 µM; EC50 (Plasmodium falciparum [6]): 2880 nM; EC50 [7]: > 34.2 µM; EC50 (Leishmania major): > 14.6 µM; EC50 (Plasmodium falciparum [8]): 497 nM; EC50 [9]: > 34.2 µM; EC50 (Plasmodium falciparum [10]): 2180 nM; EC50 [11]: > 34.2 µM; EC50 (Toxoplasma gondii): > 18.7 µM; EC50 (Plasmodium falciparum [12]): 594 nM; EC50 (Plasmodium falciparum [13]): 560 nM

**Q.** Which EC50 (Plasmodium falciparum [1]) does the source give for `OC(CNC1CCCC1)Cn1c2ccc(Cl)cc2c2cc(Cl)ccc21` (stereo unspecified) here?
**A.** 253 nM

**Q.** What about the EC50 (Trypanosoma brucei) of the same compound?
**A.** 2.02 µM

**Q.** What about the EC50 (Plasmodium falciparum [2]) of the same compound?
**A.** 0.572 µM

**Q.** And the EC50 (Plasmodium falciparum [3])?
**A.** 576 nM

**Q.** And the EC50 (Plasmodium falciparum [4])?
**A.** 690 nM

**Q.** What about the EC50 [5] of the same compound?
**A.** > 24.3 µM

**Q.** What about the EC50 (Plasmodium falciparum [6]) of the same compound?
**A.** 652 nM

**Q.** What about the EC50 [7] of the same compound?
**A.** 10.9 µM

**Q.** What about the EC50 (Leishmania major) of the same compound?
**A.** > 10.4 µM

**Q.** What about the EC50 (Plasmodium falciparum [8]) of the same compound?
**A.** 146 nM

**Q.** And the EC50 [9]?
**A.** 8.67 µM

**Q.** What about the EC50 (Plasmodium falciparum [10]) of the same compound?
**A.** 635 nM

**Q.** What about the EC50 [11] of the same compound?
**A.** 20.5 µM

**Q.** And the EC50 (Toxoplasma gondii)?
**A.** > 13.3 µM

**Q.** And the EC50 (Plasmodium falciparum [12])?
**A.** 990 nM

**Q.** And the EC50 (Plasmodium falciparum [13])?
**A.** 258 nM

**Q.** What does the source list for `Cc1ccc(C(O)(CNCc2ccccc2)c2ccc(Br)cc2)cc1` (stereo unspecified)?
**A.** EC50 (Plasmodium falciparum [1]): 1470 nM; EC50 (Trypanosoma brucei): 9.55 µM; EC50 (Plasmodium falciparum [2]): 4.37 µM; EC50 (Plasmodium falciparum [3]): 2100 nM; EC50 (Plasmodium falciparum [4]): 1280 nM; EC50 [5]: > 48.3 µM; EC50 (Plasmodium falciparum [6]): 1730 nM; EC50 [7]: 35.5 µM; EC50 (Leishmania major): > 20.7 µM; EC50 (Plasmodium falciparum [8]): 1110 nM; EC50 [9]: 20 µM; EC50 (Plasmodium falciparum [10]): 3450 nM; EC50 [11]: > 48.3 µM; EC50 (Toxoplasma gondii): > 26.5 µM; EC50 (Plasmodium falciparum [12]): 2230 nM; EC50 (Plasmodium falciparum [13]): 1170 nM

**Q.** Which EC50 (Plasmodium falciparum [1]) does the source give for `COc1ccc(C2CC3=NC(C)=C(C(=O)OC(C)C)C(c4ccccc4OC)C3=C(O)C2)cc1OC` (stereo unspecified) here?
**A.** 812 nM

**Q.** What about the EC50 (Trypanosoma brucei) of the same compound?
**A.** 16.4 µM

**Q.** And the EC50 (Plasmodium falciparum [2])?
**A.** 0.24 µM

**Q.** What about the EC50 (Plasmodium falciparum [3]) of the same compound?
**A.** 711 nM

**Q.** And the EC50 (Plasmodium falciparum [4])?
**A.** 434 nM

**Q.** What about the EC50 [5] of the same compound?
**A.** > 44.8 µM

**Q.** And the EC50 (Plasmodium falciparum [6])?
**A.** 637 nM

**Q.** What about the EC50 [7] of the same compound?
**A.** > 44.8 µM

**Q.** What about the EC50 (Leishmania major) of the same compound?
**A.** > 19.2 µM

**Q.** And the EC50 (Plasmodium falciparum [8])?
**A.** 997 nM

**Q.** What about the EC50 [9] of the same compound?
**A.** > 44.8 µM

**Q.** What about the EC50 (Plasmodium falciparum [10]) of the same compound?
**A.** 367 nM

**Q.** What about the EC50 [11] of the same compound?
**A.** > 44.8 µM

**Q.** What about the EC50 (Toxoplasma gondii) of the same compound?
**A.** 11.4 µM

**Q.** What about the EC50 (Plasmodium falciparum [12]) of the same compound?
**A.** 1390 nM

**Q.** What about the EC50 (Plasmodium falciparum [13]) of the same compound?
**A.** 396 nM

**Q.** Which EC50 (Trypanosoma brucei) does the source give for `CC(C)CN1C(=O)c2ccccc2C(C(=O)Nc2cccc(C(F)(F)F)c2)C1c1cccs1` (stereo unspecified) here?
**A.** 3.3 µM

**Q.** What about the EC50 [5] of the same compound?
**A.** > 47.2 µM

**Q.** What about the EC50 [7] of the same compound?
**A.** > 47.2 µM

**Q.** What about the EC50 (Leishmania major) of the same compound?
**A.** > 20.2 µM

**Q.** And the EC50 [9]?
**A.** 37.7 µM

**Q.** And the EC50 [11]?
**A.** > 47.2 µM

**Q.** What about the EC50 (Toxoplasma gondii) of the same compound?
**A.** > 25.9 µM

**Q.** For `COc1cccc(NC(=O)C2c3ccccc3C(=O)N(CC(C)C)C2c2cccs2)c1` (stereo unspecified), which EC50 (Trypanosoma brucei) is on record?
**A.** 7.54 µM

**Q.** What about the EC50 [5] of the same compound?
**A.** > 40.8 µM

**Q.** And the EC50 [7]?
**A.** > 40.8 µM

**Q.** And the EC50 (Leishmania major)?
**A.** > 17.5 µM

**Q.** What about the EC50 [9] of the same compound?
**A.** > 40.8 µM

**Q.** And the EC50 [11]?
**A.** > 40.8 µM

**Q.** And the EC50 (Toxoplasma gondii)?
**A.** > 22.3 µM

**Q.** What about the EC50 (Plasmodium falciparum [12]) of the same compound?
**A.** 175 nM

**Q.** Which EC50 (Trypanosoma brucei) does the source give for `C=CCN1C=CC=C/C1=C\c1sc2ccccc2[n+]1C` here?
**A.** 10.7 µM

**Q.** What about the EC50 (Plasmodium falciparum [2]) of the same compound?
**A.** 6.16 µM

**Q.** And the EC50 (Plasmodium falciparum [3])?
**A.** 1190 nM

**Q.** And the EC50 (Plasmodium falciparum [4])?
**A.** > 9080 nM

**Q.** What about the EC50 [5] of the same compound?
**A.** > 35.4 µM

**Q.** What about the EC50 (Plasmodium falciparum [6]) of the same compound?
**A.** 5690 nM

**Q.** And the EC50 [7]?
**A.** 8.34 µM

**Q.** And the EC50 (Leishmania major)?
**A.** 0.0503 µM

**Q.** What about the EC50 (Plasmodium falciparum [8]) of the same compound?
**A.** 1200 nM

**Q.** And the EC50 [9]?
**A.** > 35.4 µM

**Q.** What about the EC50 (Plasmodium falciparum [10]) of the same compound?
**A.** 2980 nM

**Q.** What about the EC50 [11] of the same compound?
**A.** > 35.4 µM

**Q.** What about the EC50 (Toxoplasma gondii) of the same compound?
**A.** > 19.4 µM

**Q.** What about the EC50 (Plasmodium falciparum [12]) of the same compound?
**A.** 1990 nM

**Q.** What about the EC50 (Plasmodium falciparum [13]) of the same compound?
**A.** 940 nM

**Q.** Which EC50 (Trypanosoma brucei) does the source give for `O=[N+]([O-])c1ccc2c(c1)c1ccccc1n2Cc1ccccc1O` here?
**A.** 24.5 µM

**Q.** And the EC50 (Plasmodium falciparum [2])?
**A.** 3.7 µM

**Q.** What about the EC50 (Plasmodium falciparum [3]) of the same compound?
**A.** 1300 nM

**Q.** And the EC50 (Plasmodium falciparum [4])?
**A.** > 9060 nM

**Q.** What about the EC50 [5] of the same compound?
**A.** > 35.3 µM

**Q.** And the EC50 (Plasmodium falciparum [6])?
**A.** 1800 nM

**Q.** What about the EC50 [7] of the same compound?
**A.** 18.2 µM

**Q.** And the EC50 (Leishmania major)?
**A.** > 15.1 µM

**Q.** What about the EC50 (Plasmodium falciparum [8]) of the same compound?
**A.** 1250 nM

**Q.** And the EC50 [9]?
**A.** > 35.3 µM

**Q.** What about the EC50 (Plasmodium falciparum [10]) of the same compound?
**A.** 2320 nM

**Q.** What about the EC50 [11] of the same compound?
**A.** > 35.3 µM

**Q.** What about the EC50 (Toxoplasma gondii) of the same compound?
**A.** > 19.3 µM

**Q.** And the EC50 (Plasmodium falciparum [12])?
**A.** 1260 nM

**Q.** What about the EC50 (Plasmodium falciparum [13]) of the same compound?
**A.** 1070 nM

**Q.** Which EC50 (Plasmodium falciparum [8]) does the source give for `CCOc1ccccc1CNC(=O)C1c2ccccc2C(=O)N(CC(C)C)C1c1cccs1` (stereo unspecified) here?
**A.** 1490 nM

**Q.** What about the EC50 (Plasmodium falciparum [12]) of the same compound?
**A.** 1430 nM
